Measured values collected from several papers.
RET: Proto-oncogene tyrosine-protein kinase receptor Ret (RET, Homo sapiens, UniProt P07949)
RET V804M: Proto-oncogene tyrosine-protein kinase receptor Ret (RET, Homo sapiens, UniProt P07949, V804M)

SMILES | target | test | conditions | endpoint | value
CCCCC(=O)Nc1ccc(-c2ccc3ncn(CCC)c(=O)c3c2)cn1 | Proto-oncogene tyrosine-protein kinase receptor Ret (RET, Homo sapiens, UniProt P07949, V804L) | binding, competition with immobilised ligand | 0.5 µM | remaining binding | 100%
C1=C/COCc2cc(ccc2OCCN2CCCC2)Nc2nccc(n2)-c2cccc(c2)COC/1 | Proto-oncogene tyrosine-protein kinase receptor Ret (RET, Homo sapiens, UniProt P07949, M918T) | binding | 0.1 µM | remaining binding | 100%
N#Cc1ccc(NC(=O)Nc2ccccc2)cc1 | RET | cell-free assay, competition with immobilised ligand | 25 µM | remaining binding | 100%
Cc1ccc(NC(=O)c2ccnc(C(F)(F)F)c2)cc1-c1cc(OCCO)nc(N2CCOCC2)c1 | RET V804M | binding | 1 µM | remaining binding | 98%
CC#CC(=O)N1CCC[C@H]1c1nc(-c2ccc(C(=O)Nc3ccccn3)cc2)c2c(N)nccn12 | RET | enzyme activity, inhibitor | 1 µM | inhibition | 7%
CN1CCN(C(=O)c2ccc(NC(=O)Nc3ccc(N(C)c4ccnc(Nc5ccc(CS(C)(=O)=O)cc5)n4)cc3)cc2)CC1 | RET V804M | binding | 1 µM | remaining binding | 0.5%
CO[C@@H]1[C@H](N(C)C(=O)c2ccccc2)C[C@H]2O[C@]1(C)n1c3ccccc3c3c4c(c5c6ccccc6n2c5c31)C(=O)NC4 | RET | enzyme activity, inhibitor | 1 µM | inhibition | 95%
COc1ccc2oc(-c3ccc4nc(N)oc4c3)c/c(=N\c3ccccc3NC(=O)CCN)c2c1 | RET | binding | 1 µM | remaining binding | 109%
